# Source: ChEMBL document CHEMBL4373712, “Bioactivatable Pseudotripeptidization of Cyclic Dipeptides To Increase the Affinity toward Oligopeptide Transporter 1 for Enhanced Oral Absorption: An Application to Cyclo(l-Hyp-l-Ser) (JBP485)” (J Med Chem, 2019)
# Calls of active or inactive are those of the source. The calls are words filed in the database; no cut-off is given here.
# Assays:
# [1] = Cmax in Sprague-Dawley rat at 6 mg/kg, iv by UPLC-MS/MS analysis; assay type: ADME, organism-based; design: dose 6 mg/kg, route intravenous; details: in vivo
# In short: (§1)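 Male SD rats, 200-250 g, fasted 12 h with water, n=6. Oral dose of 12 mg/kg as JBP485 equivalent; dose-effect arms at 12 and 100 mg/kg. JBP485 given iv at 6 mg/kg as the reference. Jugular blood taken at 0.083-10 h. Plasma JBP485 by UPLC-MS/MS. Absolute F = (AUCpo×Div)/(AUCiv×Dpo)×100%, using AUC0-t.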
# [2] = system: Rattus norvegicus; test: Anti-hepatitis activity in ANIT-induced Sprague-Dawley rat model of liver injury assessed as reduction in hepatocellular edema at 6.25 to 12.5 mg/kg, ip administered 30 mins prior to ANIT challenge and subsequent dosing at 8, 22, 32, and 46 hrs post ANIT challenge and measured 48 hrs post ANIT challenge by H and E staining-based assay; assay type: functional, organism-based
# In short: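 ANIT 50 mg/kg ip liver-injury model in male SD rats, 6 per group. Oral or ip treatment at 30 min before and 8, 22, 32 and 46 h after ANIT. Liver excised at 48 h, fixed in 4% formalin, stained with H&E, and examined microscopically for hepatocellular edema and necrosis.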
# [3] = Cmax in Sprague-Dawley rat assessed as JBP485 level at 100 mg/kg, po by LC-MS/MS analysis; assay type: ADME, organism-based; design: dose 100 mg/kg, route oral; details: in vivo; in short: as §1
# [4] = AUC (0 to t) in Sprague-Dawley rat at 6 mg/kg, iv by UPLC-MS/MS analysis; assay type: ADME, organism-based; details: in vivo; in short: as §1
# [5] = Oral bioavailability in Sprague-Dawley rat at 12 mg/kg by UPLC-MS/MS analysis; assay type: ADME, organism-based; details: in vivo; in short: as §1
# [6] = Terminal half life in Beagle dog at 12 mg/kg, po by UPLC-MS/MS analysis; assay type: ADME, organism-based, Canis lupus familiaris; details: in vivo, read-out: beta t1/2 (converted)
# In short: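 Male beagle dogs, 2 years old, 8–10 kg, dosed orally at 12 mg/kg (prodrug calculated as JBP485) in aqueous solution. Jugular blood taken 0.167–8 h into heparin, centrifuged, plasma JBP485 by UPLC-MS/MS; n=6.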
# [7] = Terminal half-life in Sprague-Dawley rat at 12 mg/kg, po by UPLC-MS/MS analysis; assay type: ADME, organism-based; details: in vivo, read-out: beta t1/2 (converted)
# In short: (§2)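 Fasted male SD rats (200–250 g), oral 12 mg/kg (prodrugs calculated as JBP485). Jugular blood 0.083–10 h, centrifuged, plasma JBP485 by UPLC-MS/MS; n=6.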
# [8] = Terminal half life in Sprague-Dawley rat assessed as JBP485 level at 100 mg/kg, po by LC-MS/MS analysis; assay type: ADME, organism-based; details: in vivo
# In short: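 Male SD rats (200–250 g) fasted 12 h, given JBP485 or prodrug (calculated as JBP485) orally at 12 or 100 mg/kg. Jugular blood sampled 0.083–10 h, plasma JBP485 by UPLC-MS/MS; n=6.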
# [9] = system: Rattus norvegicus; test: Anti-hepatitis activity in ANIT-induced Sprague-Dawley rat model of liver injury assessed as reduction in serum alanine aminotransferase level at 3.125 to 25 mg/kg, po administered 30 mins prior to ANIT challenge and subsequent dosing at 8, 22, 32, and 46 hrs post ANIT challenge and measured 48 hrs post ANIT challenge; assay type: functional, organism-based
# In short: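 ANIT (50 mg/kg ip, olive oil) cholestatic liver injury in male SD rats, 6 per group. Oral or ip dosing (UDCA 100 mg/kg po in CMC-Na) at 30 min before and 8, 22, 32 and 46 h after ANIT. Serum collected at 48 h from the abdominal aorta; ALT and AST activities measured with kits.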
# [10] = Terminal half-life in Sprague-Dawley rat assessed as JBP485 level at 12 mg/kg equiv of JBP485 administered orally by UPLC-MS/MS analysis; assay type: ADME, organism-based; details: in vivo, po; in short: as §2
# [11] = Oral bioavailability in Sprague-Dawley rat assessed as JBP485 level at 12 mg/kg equiv of JBP485 by UPLC-MS/MS analysis; assay type: ADME, organism-based; details: in vivo; in short: as §1
# [12] = Ratio of half-life in pH 7.2 phosphate buffer to half-life in Sprague-Dawley rat plasma; assay type: ADME
Compound,Cmax [1] [nM/ml],Activity [2],Cmax [3] [nM/ml],AUCt [4] [µM·h],bioavailability [5] [%],half-life [6] [h],half-life [7] [h],beta t1/2 [8] [h],Activity [9],beta t1/2 [10] [h],F [11] [%],Ratio [12]
O=C1N[C@@H](CO)C(=O)N2C[C@H](O)C[C@@H]12,334.91,Active,95.96,194,21,5.23,2.12,1.5,,,,
CC(C)[C@H](N)C(=O)OC[C@@H]1NC(=O)[C@@H]2C[C@@H](O)CN2C1=O,,,,,,,,,Active,2.11,50.1,3 to 35
